Screening results from PubChem.
This is one part of a sample in which hits are shown more often than they occur.
Lmaj promast: Leishmania major promastigote growth inhibition | Leishmania major promastigotes, resazurin fluorescence viability | inhibition, % at 10 µM | actives 9% (n = 200,000) | AID 1063;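 further: promastigotes grown with compound for 44 hours at 28 °C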
ABCG2 block: inhibitors of human ABCG2 transporter, ABCB1 counter-screen; Q9UNQ0; IgMXP3 cells, JC-1 efflux, flow cytometry; inhibition, % at 6.6 µM; actives 0.1% (n = 190,000);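 active means inhibition above 80%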;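 further: 0% = DMSO and 100% = nicardipine control wells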
Target sequence (Q9UNQ0 whole entry, looked up): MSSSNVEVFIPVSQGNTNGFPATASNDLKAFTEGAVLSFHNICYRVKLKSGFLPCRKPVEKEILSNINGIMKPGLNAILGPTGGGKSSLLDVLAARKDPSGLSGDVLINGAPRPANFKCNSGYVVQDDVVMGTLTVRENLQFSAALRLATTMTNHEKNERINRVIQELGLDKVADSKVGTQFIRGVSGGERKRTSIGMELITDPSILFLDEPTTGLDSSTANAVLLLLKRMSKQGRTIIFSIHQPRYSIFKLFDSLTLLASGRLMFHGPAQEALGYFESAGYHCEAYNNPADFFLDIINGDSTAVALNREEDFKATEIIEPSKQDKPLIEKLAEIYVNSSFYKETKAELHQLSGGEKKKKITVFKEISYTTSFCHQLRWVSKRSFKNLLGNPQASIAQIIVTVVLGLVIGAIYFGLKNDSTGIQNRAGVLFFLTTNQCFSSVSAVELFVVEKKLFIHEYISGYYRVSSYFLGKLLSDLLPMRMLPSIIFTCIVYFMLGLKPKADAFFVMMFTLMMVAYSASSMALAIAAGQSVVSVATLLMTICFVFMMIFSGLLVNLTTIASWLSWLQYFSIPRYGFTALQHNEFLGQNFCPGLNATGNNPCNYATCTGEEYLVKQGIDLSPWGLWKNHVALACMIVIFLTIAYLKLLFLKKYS
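Test system: IgMXP3 (ABCG2) plus far-red-tagged CCRF-Adr (ABCB1) cells. Reagent: JC-1 dye as substrate. Timing: 10 min exposure at 25 °C with rotation, no wash. Measured by: flow cytometric JC-1 green MFI at 530 nm. Read-out: percent efflux inhibition, scaled nicardipine 100% to DMSO 0%. Control set: nicardipine and DMSO wells.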
Avidin bead fluor: compound fluoresces at 488/530 nm on avidin beads | actives 0.38% (n = 220,000) | compound fluorescence 488/530 nm, flow cytometry; hits give high values | fluorescence (KMESF) at 10 µM; in the data active means fluorescence above about 47
ABCB1 inh: inhibitors of human ABCB1 transporter, ABCG2 counter-screen; P08183; CCRF-Adr cells, JC-1 efflux, flow cytometry; inhibition, % at 6.6 µM; actives 0.067% (n = 190,000); in the data active means inhibition above about 40%;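 further: 0% = vehicle and 100% = reference inhibitor; higher value means more JC-1 retained so stronger ABCB1 efflux block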
PKD1 inh: inhibitors of human PKD1 kinase; PKD1 kinase fluorescence polarization assay; Q15139; inhibition, % (no concentration beside the values); actives 0.056% (n = 200,000)
GSH fluor: compound fluoresces at 488/530 nm on GSH beads; GSH beads flow cytometry, compound fluorescence 488/530 nm; hits give high values; fluorescence (KMESF) at 10 µM; actives 0.25% (n = 190,000); AID 1776; in the data active means fluorescence above about 89;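 further: glutathione beads carrying GST-tagged Bcl family fusion proteins plus one bare bead set; values are compound well signal with DMSO vehicle wells as background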
An asterisk follows results filed as active; nt = no result given. Unless noted, no stated cut-off is given here; in the data, active means inhibition above about 50%; inactive means the rest.

SMILES	Lmaj promast	ABCG2 block	Avidin bead fluor	ABCB1 inh	PKD1 inh	GSH fluor
CSC1=NC(C)(C)C=C(/C=C/c2ccc(Cl)cc2)N1	100*	-2	9	-1	-2	20
N#Cc1c(NC(=O)C2CCCO2)sc2c1CCCCCC2 (stereo not given)	-4	-1	3	0	-7	5
CNc1nc(SCc2ccccc2Cl)nc2c1CCCC2	88*	7	42	1	-13	12
CSc1cc(C)c(OCC(=O)Nc2ccc(NC(C)=O)cc2)c(C)c1	-9	3	11	1	-10	25
CCC(C)c1ccc2oc(-c3ccc(NC(=O)Cn4cnc5c(=O)n(C)c(=O)n(C)c54)cc3)nc2c1 (stereo not given)	22	1	8	2	-2	16
Cc1ccc(S(=O)(=O)N(CC(=O)NCc2ccco2)Cc2ccccc2F)cc1	93*	0	3	1	-5	47
CCOC(=O)C1(C/C(C)=N/NC(N)=O)CC(C)OC1=O (stereo not given)	-7	3	2	0	-1	10
CCOC(=O)c1ccc(NC(=O)c2cc3c(s2)CCC3)cc1	nt	nt	8	nt	nt	nt
COc1ccc(NC(=S)N(CCCN2CCCC2)Cc2ccco2)cc1	14	-1	4	-1	7	10
Cn1c(NC(=O)C[n+]2cc(-c3ccc(Cl)c(Cl)c3)n3c2CCC3)cc(=O)n(C)c1=O	88*	2	13	0	2	5
CN(c1cccc(NC(=O)CCSc2ccccc2)c1)S(C)(=O)=O	-4	2	13	0	-11	32
C=CCc1ccccc1OCC(O)CN1CCN(c2ccccc2OC)CC1 (stereo not given)	27	0	9	1	4	21
O=C(Nc1n[nH]c(C(F)(F)F)n1)C1CC1	-3	1	13	0	-8	34
COc1ccc(-c2c(C#N)c(SCC(=O)Nc3ccccc3)nc3c2CCCC3)cc1	92*	nt	nt	nt	5	nt
Cc1cc(C)nc(S/C=C/C(=O)c2ccccc2F)n1	nt	nt	7	nt	nt	nt
CC(C(=O)N1CCOCC1)c1ccc([N+](=O)[O-])cc1 (stereo not given)	55*	5	11	1	-15	9
O=C1CN(C(=O)c2cc3ccccc3oc2=O)C(c2ccccc2)c2cc(F)ccc2N1 (stereo not given)	-3	4	6	1	-8	13
Cc1cc(C)cc(-n2c(N)c(C(=O)Nc3c(C)n(C)n(-c4ccccc4)c3=O)c3nc4ccccc4nc32)c1	76*	1	29	3	11	13
CCS(=O)(=O)N1CCN(CC(=O)NC2CCCCC2)CC1	-4	0	12	0	-6	21
COc1ccc(O)c(C=Nc2cc(NC(C)=O)c(Cl)cc2Cl)c1	64*	-1	15	0	-17	13
COc1ccc(C(=O)NCC(c2cccnc2)N2CCN(c3ccccc3OC)CC2)cc1OC (stereo not given)	74*	-3	6	-3	4	23
Cc1nn(-c2ccccc2)c(Cl)c1/C=C(\C#N)C(=O)NC(C)C	100*	9	7	1	-15	10
CCOc1ccc2[nH]c(=O)c(CN(CCN3CCCC3)C(=S)Nc3ccccc3OCC)cc2c1	98*	-1	10	0	-5	9
CCOC(=O)N1CCN(C(=O)c2ccc3c(=O)n(-c4cc(OC)ccc4OC)c(=S)[nH]c3c2)CC1	-7	0	5	-1	-3	12
O=C(Cn1c(=O)oc2cc(S(=O)(=O)N3CCCC3)ccc21)NCc1ccc(F)cc1	98*	1	8	0	-7	24
SMILES	Lmaj promast	ABCG2 block	Avidin bead fluor	ABCB1 inh	PKD1 inh	GSH fluor
CCCOc1ccccc1NC(=O)c1ccc(N)cc1	15	7	19	1	2	nt
COc1c(OC(C)=O)ccc(/C=C/c2ccc3cccc(OCc4ccccc4)c3n2)c1[N+](=O)[O-]	62*	-4	12	-1	2	5
CCOC(=O)N1CCC(N2CCCC(CO)(Cc3cccc(OC)c3)C2)CC1 (stereo not given)	87*	1	10	0	-8	14
CN(Cc1nc(-c2cnccn2)no1)CC1(c2ccccc2)CC1(C)C (stereo not given)	6	2	7	1	1	13
CCSC1=C(C#N)C2(CCCC2)C(C#N)=C(N)N1	7	1	4	0	-13	24
COc1ccccc1NS(=O)(=O)c1ccc(Cl)c(NC(=O)C(C)N2C(=O)c3ccccc3C2=O)c1 (stereo not given)	32	11	11	4	3	6
COC(=O)/C=C/CSC1=N/C(=C/c2ccc(-n3cncn3)cc2)C(=O)N1	-2	10	13	1	7	24
O=C(CSc1nnc2c(Cl)cc(Cl)cn12)N1CCN(c2ccc(F)cc2)CC1	53*	6	8	0	-9	6
CCN1CC(CN(C)Cc2nc(-c3ccc(C(F)(F)F)cc3)oc2C)CC1=O (stereo not given)	56*	0	7	0	-11	17
CC(NC(=O)OCc1ccccc1)C(=O)NCC(=O)NC(Cc1ccc(OC(C)(C)C)cc1)C(=O)OC(C)(C)C (stereo not given)	53*	1	12	0	-6	10
COc1ccc(NC(=O)c2ccc(-c3ccccc3)cc2)cc1NS(=O)(=O)c1ccc(F)cc1	91*	1	15	0	-7	10
COc1ccc(C(=O)OCCCN(C)C)cc1OC	58*	0	14	0	5	3
O=C(Cc1ccccc1)NCc1ccncc1	-9	-3	8	0	-3	13
COc1cc(C=C2C(=O)c3ccccc3C2=O)ccc1O	nt	nt	6	nt	nt	nt
O=C(Nc1ccc2ccccc2n1)Nc1cccs1	nt	nt	7	nt	nt	nt
Cc1csc(NC(=O)C2CCCN2C(=O)Oc2ccccc2)n1 (stereo not given)	-8	-1	5	0	-10	53
COc1ccc(C(=O)C2CCCN(C/C=C/c3ccccc3OC)C2)c(OC)c1 (stereo not given)	50*	9	3	10	3	8
COCCNc1oc(-c2cccs2)nc1S(=O)(=O)c1ccc(C)cc1	5	2	7	0	-1	8
C=CCN1C(=O)CS/C1=N\S(=O)(=O)c1ccc(Cl)cc1	1	-1	15	0	3	18
O=C(Nc1ccc(F)cc1)NC1(C(=O)NCc2ccco2)CCCCC1	82*	1	12	0	2	26
CC(=O)c1ccc(Sc2ccccn2)c([N+](=O)[O-])c1	nt	nt	8	nt	nt	nt
CCOC(=O)c1cnc2ccc(OC)cc2c1Nc1ccc2c(c1)OCCO2	27	6	21	2	12	10
Cc1cc(C)n2c(SCC(=O)N(C)C3CCCCC3)nnc2n1	1	16	10	1	-2	19
O=C(CN(C(=O)CCC(=O)Nc1nccs1)c1ccc(F)cc1)NCc1ccco1	34	1	14	0	1	35
CC(C)CCN(C(=O)COc1ccc(C#N)cc1)c1c(N)n(Cc2ccccc2)c(=O)[nH]c1=O	-1	3	9	-1	2	8
